This note sets out measurements from ChEMBL document CHEMBL4152320, “Discovery and development of novel salicylate synthase (MbtI) furanic inhibitors as antitubercular agents” (Eur J Med Chem, 2018).

The test system of test [1] is Mycobacterium tuberculosis. Description: Inhibition of Mycobacterium tuberculosis salicylate synthase expressed in Escherichia coli BL21(DE3) assessed as residual activity at 100 uM using chorismic acid as substrate in presence of NADH by l-lactic dehydrogenase enzyme coupled assay relative to control.
A short description of test [2]: Inhibition of Mycobacterium tuberculosis salicylate synthase expressed in Escherichia coli BL21(DE3) using chorismic acid as substrate in presence of NADH by l-lactic dehydrogenase enzyme coupled assay. In short, it runs like this:
(§1)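 IC50 at subsaturating chorismic acid (50 µM) via LDH-coupled NADH assay, 37 °C, 50 mM HEPES pH 8.0, 10 mM MgCl2, 10-20 µM MbtI; activity at varied inhibitor fitted to A[I] = A[0]×(1−[I]/([I]+IC50)). Aggregation controls run with BSA or Triton X-100 added (line 8 BSA, line 11 Triton).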

Test [3] relates to Mycobacterium tuberculosis. Description: Inhibition of Mycobacterium tuberculosis salicylate synthase expressed in Escherichia coli BL21(DE3) using chorismic acid as substrate in presence of Triton-X-100 by l-lactic dehydrogenase enzyme coupled assay. The method, boiled down:
as §1

Test [4] has as its system Mycobacterium tuberculosis. Kind of test: Antimycobacterial activity against Mycobacterium tuberculosis H37Rv. The class given is functional. In short, it runs like this: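 MIC99 vs M. tuberculosis H37Rv on solid medium. Single colony grown in 7H9 + 10% OADC at 37 °C to exponential phase (~10^8 CFU/mL), diluted to ~10^6 CFU/mL, about 1 µL streaked onto plates with two-fold serial compound dilutions; MIC = lowest concentration inhibiting growth; triplicate.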

Test [5] concerns Mycobacterium tuberculosis. Description: Inhibition of Mycobacterium tuberculosis salicylate synthase expressed in Escherichia coli BL21(DE3) using chorismic acid as substrate in presence of DTT by l-lactic dehydrogenase enzyme coupled assay. In short, it runs like this:
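IC50 with 100 µM DTT present, to probe cysteine reactivity; LDH-coupled assay at 37 °C with 50 µM chorismic acid, 50 mM HEPES pH 8.0, 0.2 mM NADH, 10 mM MgCl2, 10-20 µM MbtI; fitted to single-site IC50 equation.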

Test [6] relates to Mycobacterium tuberculosis. Kind of test: Inhibition of Mycobacterium tuberculosis salicylate synthase expressed in Escherichia coli BL21(DE3) using chorismic acid as substrate in presence of BSA by l-lactic dehydrogenase enzyme coupled assay. In short, it runs like this: as §1
A short description of test [7]: Competitive inhibition of Mycobacterium tuberculosis salicylate synthase expressed in Escherichia coli BL21(DE3) using varying levels of chorismic acid as substrate in presence of NADH by l-lactic dehydrogenase enzyme coupled assay. The method, boiled down:
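Ki by competitive-inhibition fit of MbtI activity across varied CHA (10-500 µM range used for kinetics) and inhibitor levels (0, 5, 10, 20, 50, 100 µM). Coupled lactate dehydrogenase assay at 37 °C: 50 mM HEPES pH 8.0, 0.2 mM NADH, 10 mM MgCl2, 3 U LDH, 10-20 µM MbtI; reactions started with CHA; triplicate.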

The structures appear in SMILES notation. Converted amounts (≈) assume the structure as drawn. The source made the active and inactive calls. The calls are words filed in the database; no cut-off is given here.

As usually defined, the IC50 is the midpoint of a concentration-inhibition curve. The MIC99 is an inhibitory concentration at the 99% level, which refers to growth in some studies and to a panel of isolates in others. Low readings indicate greater potency, high ones weaker potency. The Ki is a dissociation constant, usually derived from enzyme kinetics or from competition with a known ligand.

Take `O=C(O)c1ccc(-c2cccc([N+](=O)[O-])c2)o1`: the Activity in test [1] was 50.2%.

With `NS(=O)(=O)c1ccc(-c2ccc(C(=O)O)o2)cc1`, in test [1], the Activity was 84.6%.

Consider `Cc1cc(C(=O)O)c2ccc(F)cc2n1`, for which the Activity in test [1] worked out at 101%.

With `COC(=O)c1ccc(-c2ccc([N+](=O)[O-])cc2)o1`, the Activity in test [1] came to 71.1%.

Regarding `CS(=O)(=O)c1ccc(-c2ccc(C(=O)O)o2)cc1`, the Activity in test [1] worked out at 98.5%.

Regarding `O=C(O)c1cccc(-c2ccc([N+](=O)[O-])cc2)c1`, the Activity in test [1] is 36.8%.

Regarding `N#Cc1ccc(-c2ccc(C(=O)O)o2)cc1`, in test [1], the Activity was determined as 126%.

`COc1ccc([N+](=O)[O-])cc1S(=O)(=O)Nc1cccc(C(=O)O)c1`: in test [1], the Activity was found to be 38.4%. In addition, in test [2], the IC50 turned out to be 77.6 µM.

As for `O=C(O)c1ccc(-c2ccccc2)o1`, the Activity in test [1] amounted to 102%.

In the case of `O=C(O)c1ccc(-c2ccc(-c3nn[nH]n3)cc2)o1`, in test [1], the Activity is 104%.

Consider `O=C(O)c1ccc(-c2ccncc2)o1`, for which the Activity in test [1] was 45%.

On to `O=C(O)c1ccc(-c2ccccc2Cl)o1`, for which, in test [1], the Activity was found to be 92.4%.

In the case of `O=C(O)c1ccc([N+](=O)[O-])cc1Cl`, the Activity in test [1] stood at 89.3%.

In the case of `O=C(O)c1ccc(-c2ccc3nonc3c2)o1`, the Activity in test [1] came to 46.8%.

Turning to `O=C(O)c1ccc(-c2ccc([N+](=O)[O-])cc2Cl)o1`, the Activity in test [1] turned out to be 21.3%. Also, the IC50 in test [2] was determined as 21.1 µM.

For the compound `O=C(O)c1ccc(-c2ccc([N+](=O)[O-])cc2)o1`, the inhibition result in test [3], in test [5] and in test [6] was “Active” in each case. Besides, the Activity in test [1] was 18.2%. In addition, the MIC99 in test [4] is 156 µM (≈ 36.4 µg/mL). Further, in test [7], the Ki was 5.3 µM.

Turning to `O=C(O)c1ccc(-c2ccc(C(=O)O)o2)cc1`, the Activity in test [1] turned out to be 92.4%.

With `O=C(O)c1ccc(-c2ccc(C(F)(F)F)cc2)o1`, the Activity in test [1] turned out to be 66.3%.

For `C/C=C(\Oc1cccc(C(=O)O)c1O)C(=O)O`, the IC50 in test [2] came to 11.6 µM.

`Cc1nc(C(C)NC(=O)c2ccoc2)sc1C(=O)O` (stereo unspecified): in test [1], the Activity worked out at 109%.

On to `O=C(O)c1ccc(-c2ccc3c(c2)COC3=O)o1`, for which, in test [1], the Activity amounted to 58%.

In the case of `O=C(O)c1ccc(-c2ccc(O)cc2)o1`, the Activity in test [1] worked out at 96.3%.

On to `O=C(O)c1ccc(-c2ccccc2[N+](=O)[O-])o1`, for which the Activity in test [1] came to 55.1%.

For `COc1ccc(C(=O)O)cc1OCc1ccncc1`, in test [1], the Activity was determined as 104%.
